Assay [1] can be described thus: Inhibition of Plasmodium falciparum recombinant His6-tagged GSK-3 expressed in Escherichia coli using GS-1 peptide as substrate after 30 mins by scintillation counting analysis in presence of gamma-33P-ATP. The method in brief: (§1)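 His6-tagged recombinant GSK-3 expressed in E. coli (TOP10/pBAD-Thio-TOPO for P. falciparum and T. gondii, arabinose-induced; BL21(DE3)-pRARE2/pET15 for C. parvum, IPTG at 15 °C), Ni-NTA purified. Assayed with 40 μM GS-1 phosphopeptide, 15 μM γ-33P-ATP in pH 7.5 Tris buffer with MgCl2, EGTA, DTT, heparin, BSA; 30 min, 30 °C; P81 paper, phosphoric acid washes, scintillation counting. DMSO controls; dose-response IC50, triplicate points.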

A short description of assay [2]: Inhibition of Plasmodium knowlesi recombinant His6-tagged GSK-3 expressed in Escherichia coli using GS-1 peptide as substrate after 30 mins by scintillation counting analysis in presence of gamma-33P-ATP. The method in brief: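 P. knowlesi GSK3 gene in pBAD-Thio-TOPO, expressed in E. coli TOP10 (ampicillin, 37 °C, 0.02% arabinose for 4 h), Ni-NTA purified. Radiometric assay: 40 μM GS-1 peptide in buffer A pH 7.5 (MgCl2, EGTA, DTT, heparin, BSA) with 15 μM γ-33P-ATP, 30 min at 30 °C. P81 filter binding, scintillation counting. IC50 from triplicate dose-response curves.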

A short description of assay [3]: Inhibition of Trypanosoma cruzi GSK-3.
Assay [4] is described as follows: Inhibition of Plasmodium falciparum recombinant GSK-3 by radiometric protein kinase assay. The method in brief:
as §1

The nature of assay [5]: Inhibition of Leishmania donovani GSK-3.
Assay [6] can be described thus: Inhibition of Trypanosoma brucei GSK-3.
Assay [7] deals with Glycogen synthase kinase-3 beta (Homo sapiens, UniProt P49841). In words: Inhibition of human Nt-GST-tagged GSK-3beta. The method in brief:
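Recombinant human GSK-3 isoform assayed radiometrically: 40 μM GS-1 peptide in buffer A pH 7.5 with 15 μM γ-33P-ATP, 30 min at 30 °C. Read-out by P81 filter binding and scintillation. IC50 from triplicate dose-response curves; top inhibitor concentration 10, 25 or 100 μM.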

Assay [8] is described as follows: Inhibition of Cryptosporidium parvum recombinant His6-tagged GSK-3 expressed in Escherichia coli using GS-1 peptide as substrate after 30 mins by scintillation counting analysis in presence of gamma-33P-ATP. The method in brief: as §1
Assay [9] deals with Glycogen synthase kinase-3 (Sus scrofa, UniProt B2LUN4+I6LNT8). Kind of assay: Inhibition of pig GSK-3alpha/beta. The method in brief: (§2)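 Native affinity-purified porcine GSK-3 in the radiometric assay: 40 μM GS-1 peptide, 15 μM γ-33P-ATP, pH 7.5 Tris/MgCl2/EGTA/DTT/heparin/BSA buffer, 30 min at 30 °C, P81 filter binding and scintillation counting. IC50 from dose-response curves with triplicate points; top concentration 10 or 100 μM.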

A short description of assay [10]: Inhibition of Toxoplasma gondii recombinant His6-tagged GSK-3 expressed in Escherichia coli using GS-1 peptide as substrate after 30 mins by scintillation counting analysis in presence of gamma-33P-ATP. The format is cell-free. The method in brief:
as §1

Assay [11] in a line: Inhibition of pig GSK-3 by radiometric protein kinase assay. Details: species or system Sus scrofa. The method in brief:
as §2

Assay [12] relates to Plasmodium falciparum. Kind of assay: Antiplasmodial activity against Plasmodium falciparum after 72 hrs by luciferase reporter gene assay. Conditions: 48 h, in the assay text read “after 48 hrs” for “after 72 hrs”. Type of assay: functional, organism-based. The method in brief:
(§3)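 NF54:LUC P. falciparum erythrocytic stages (luciferase under hrp2 promoter) at 3% parasitemia, 25% hematocrit; compounds in RPMI-1640 with 1% DMSO, triplicate wells; untreated, DMSO-only and non-luciferase NF54 blank wells. […] Bright-Glo lysis, luminescence read.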
(In general: In a reporter assay the amount or activity of a reporter protein is the signal.)

The test system of assay [13] is Plasmodium falciparum. In words: Antiplasmodial activity against Plasmodium falciparum at 15 uM after 72 hrs by luciferase reporter gene assay. The format is functional. The method in brief:
as §3

Sequence of Glycogen synthase kinase-3 beta (P49841 whole entry, canonical isoform): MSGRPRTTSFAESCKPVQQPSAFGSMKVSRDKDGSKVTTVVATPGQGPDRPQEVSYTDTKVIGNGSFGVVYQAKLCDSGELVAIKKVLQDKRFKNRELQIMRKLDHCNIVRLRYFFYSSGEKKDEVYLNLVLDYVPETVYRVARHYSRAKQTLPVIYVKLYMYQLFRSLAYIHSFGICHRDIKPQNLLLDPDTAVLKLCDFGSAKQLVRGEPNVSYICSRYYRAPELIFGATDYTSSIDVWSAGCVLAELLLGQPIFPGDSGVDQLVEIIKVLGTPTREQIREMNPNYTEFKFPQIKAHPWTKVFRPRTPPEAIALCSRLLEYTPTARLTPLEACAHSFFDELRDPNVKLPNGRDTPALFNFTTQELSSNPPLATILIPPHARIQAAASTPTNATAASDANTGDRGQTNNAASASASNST

Broadly, the IC50 is the concentration that inhibits the measured activity by half. Turning to `COc1ccccc1-c1c(C#N)c(N)nc2sc(C(=O)c3ccccc3)c(N)c12`, the IC50 in assay [1] was 6 µM; in [2], 95 µM; in assay [3], over 100 µM; in assay [4], 6 µM; in assay [5], 80 µM; in assay [6], over 100 µM. The IC50 in [7], in assay [8], in assay [9], in assay [10] and in assay [11] was over 100 µM each time.
A word on the EC50: it is the midpoint of the concentration-response curve. A lower EC50 goes with an effect from little substance. As a reminder, the inhibition is how much of the control response was suppressed. `N#Cc1c(N)nc2sc(C(=O)c3cccc(Br)c3)c(N)c2c1-c1ccccc1Cl` gave an EC50 in the assay on Plasmodium falciparum [12] of 7.5 µM. Besides, the results for the IC50 in [4] and in assay [11] were 0.91 µM and over 10 µM, respectively. The molecule also showed an inhibition at 15 µM with Plasmodium falciparum [13] of 100%.
Turning to `N#Cc1c(N)nc2sc(C(=O)c3ccc(Cl)cc3)c(N)c2c1-c1ccccc1I`, the half-maximal inhibitory concentration (IC50) in [1] is 1.61 µM; in [2], 15.5 µM; in [3], over 100 µM; in [5], 80 µM; in assay [6], over 100 µM; in assay [7], over 100 µM. In addition, the half-inhibitory concentration (IC50) in [8], in assay [9] and in assay [10] was over 100 µM each time.

Values taken from ChEMBL document CHEMBL2311539, “3,6-Diamino-4-(2-halophenyl)-2-benzoylthieno[2,3-b]pyridine-5-carbonitriles are selective inhibitors of Plasmodium falciparum glycogen synthase kinase-3” (J Med Chem, 2013).
